The source made the active and inactive calls. The calls are words filed in the database; no cut-off is given here.
Legend:
Papain (Carica papaya) [1] = target: T1, Papain (Carica papaya) (UniProt P00784); assay: Ratio of Kinact to Ki for papain by second-order papain inhibition plot
T1 sequence (whole entry): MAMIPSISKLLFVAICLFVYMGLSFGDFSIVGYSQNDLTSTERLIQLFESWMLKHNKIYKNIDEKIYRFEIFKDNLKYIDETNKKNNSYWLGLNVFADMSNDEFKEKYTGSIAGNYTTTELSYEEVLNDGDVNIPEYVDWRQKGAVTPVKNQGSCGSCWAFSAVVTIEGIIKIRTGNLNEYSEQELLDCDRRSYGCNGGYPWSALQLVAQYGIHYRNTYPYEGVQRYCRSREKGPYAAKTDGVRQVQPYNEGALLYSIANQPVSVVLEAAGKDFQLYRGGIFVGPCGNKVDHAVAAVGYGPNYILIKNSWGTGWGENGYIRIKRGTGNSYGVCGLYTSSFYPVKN
Procedure, shortened: (§1)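 Papain preactivated with 1 mM DTT for 30 min, then 3.84 μM preincubated up to 1 h with varying inhibitor in 50 mM Na3PO4/2 mM EDTA pH 6.2:acetonitrile (4:1). Aliquots taken every 10 min into 400 μM Cbz-Gly-ONp; p-nitrophenol absorbance followed, in duplicate. kobs from ln(% activity) vs time slopes; kinact/KI from kobs vs [I] slope (Kitz–Wilson).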

[2] = target: T2, Human rhinovirus A protease (Human rhinovirus sp.) (UniProt Q4U254); assay: Binding affinity to GST-tagged human rhinovirus 3C protease assessed as labeling after 1 hr
T2 sequence (whole entry): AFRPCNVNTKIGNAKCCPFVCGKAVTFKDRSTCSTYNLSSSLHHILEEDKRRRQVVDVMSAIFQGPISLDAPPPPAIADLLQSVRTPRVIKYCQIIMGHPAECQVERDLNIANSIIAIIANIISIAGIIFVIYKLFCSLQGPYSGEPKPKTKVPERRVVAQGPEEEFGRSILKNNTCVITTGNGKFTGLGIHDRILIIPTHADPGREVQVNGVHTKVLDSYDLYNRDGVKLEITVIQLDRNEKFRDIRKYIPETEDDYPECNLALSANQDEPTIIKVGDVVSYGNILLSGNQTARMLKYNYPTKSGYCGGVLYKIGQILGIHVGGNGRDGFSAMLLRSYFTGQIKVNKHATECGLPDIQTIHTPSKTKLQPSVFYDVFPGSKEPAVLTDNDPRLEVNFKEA
Procedure, shortened: (§2)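 Enzyme at 10 μM (papain; recombinant GST-HRV3C protease; recombinant USP08) in 50 mM HEPES, 150 mM NaCl, 0.1 mM EDTA, pH 7.5, with a 10-fragment mixture at 100 μM each (final) and 1% DMSO. Incubated at 23 °C, 1 h for papain and HRV3C, 4 h for USP08. Gel-filtered, then intact-protein LC/ESI-MS with maximum-entropy deconvolution.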

[3] = target: T3, Ubiquitin carboxyl-terminal hydrolase 8 (Homo sapiens) (UniProt P40818); assay: Binding affinity to deubiquitinase USP08 (unknown origin) assessed as labeling after 4 hrs incubation; procedure, shortened: as §2
T3 sequence (whole entry): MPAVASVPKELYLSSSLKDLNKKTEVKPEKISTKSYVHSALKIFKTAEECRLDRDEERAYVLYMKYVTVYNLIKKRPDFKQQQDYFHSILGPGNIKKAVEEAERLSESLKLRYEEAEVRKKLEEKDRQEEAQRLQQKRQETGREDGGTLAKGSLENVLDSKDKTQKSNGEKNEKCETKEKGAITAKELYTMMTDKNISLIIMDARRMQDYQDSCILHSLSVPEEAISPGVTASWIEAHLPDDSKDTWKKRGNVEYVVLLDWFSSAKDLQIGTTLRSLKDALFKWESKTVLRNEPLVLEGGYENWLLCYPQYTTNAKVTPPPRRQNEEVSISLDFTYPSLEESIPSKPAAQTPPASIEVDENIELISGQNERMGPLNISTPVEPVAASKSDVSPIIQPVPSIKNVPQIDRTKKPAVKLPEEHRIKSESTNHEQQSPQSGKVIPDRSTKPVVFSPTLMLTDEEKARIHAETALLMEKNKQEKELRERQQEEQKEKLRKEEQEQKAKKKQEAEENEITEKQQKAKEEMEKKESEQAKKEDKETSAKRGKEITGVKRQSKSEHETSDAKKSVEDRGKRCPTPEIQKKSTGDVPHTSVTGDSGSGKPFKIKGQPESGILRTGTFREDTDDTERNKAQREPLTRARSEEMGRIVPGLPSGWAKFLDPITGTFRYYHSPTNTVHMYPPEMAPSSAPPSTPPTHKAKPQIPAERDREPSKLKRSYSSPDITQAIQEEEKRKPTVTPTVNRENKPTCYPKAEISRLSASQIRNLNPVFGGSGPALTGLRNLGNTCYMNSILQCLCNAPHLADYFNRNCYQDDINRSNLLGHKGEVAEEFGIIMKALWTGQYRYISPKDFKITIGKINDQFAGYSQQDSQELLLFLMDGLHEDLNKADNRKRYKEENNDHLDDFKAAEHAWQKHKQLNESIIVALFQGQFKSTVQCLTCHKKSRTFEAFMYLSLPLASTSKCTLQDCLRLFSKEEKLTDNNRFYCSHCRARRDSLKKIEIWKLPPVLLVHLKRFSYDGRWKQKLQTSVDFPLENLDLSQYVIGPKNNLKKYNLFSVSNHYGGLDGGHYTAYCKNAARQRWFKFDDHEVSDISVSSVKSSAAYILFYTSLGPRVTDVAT

Papain (Carica papaya) [4] = target: T1, Papain (Carica papaya); assay: Irreversible inhibition of papain after 1 hr incubation at 100 uM by ESI-MS analysis in presence of 10 mM glutathione
Papain (Carica papaya) [5] = target: T1, Papain (Carica papaya); assay: Inhibition of papain by first-order papain inhibition plot; procedure, shortened: as §1
Papain (Carica papaya) [6] = target: T1, Papain (Carica papaya); assay: Irreversible inhibition of papain after 1 hr incubation at 100 uM by ESI-MS analysis; procedure, shortened: as §2
Papain (Carica papaya) [7] = target: T1, Papain (Carica papaya); assay: Irreversible inhibition of papain assessed as covalent adducts after 16 to 64 hrs incubation at 100 uM by MS analysis
Papain (Carica papaya) [8] = target: T1, Papain (Carica papaya); assay: Irreversible inhibition of papain assessed as binding affinity cysteine after 1 hr incubation at 1 mM by ESI-MS analysis
Papain (Carica papaya) [9] = target: T1, Papain (Carica papaya); assay: Irreversible inhibition of papain assessed as binding affinity cysteine after 1 hr incubation at 100 uM by ESI-MS analysis

COC(=O)/C=C/CNC(=O)[C@H](CNC(C)=O)Cc1ccccc1
Ratio (Papain (Carica papaya) [1]): 0.386

COC(=O)/C=C/CNC(=O)c1csc(-c2cccs2)n1
Activity [2]: 35%

COC(=O)/C=C/CNC(=O)c1cc2cc(Cl)cc(OC)c2o1
Activity [2]: 20%

COC(=O)/C=C/CNC(=O)[C@@H](CNC(C)=O)Cc1ccccc1
Ratio (Papain (Carica papaya) [1]): 6.58

COC(=O)/C=C/CNC(=O)c1ccc(C2CCCO2)s1 (configuration not stated)
Ratio (Papain (Carica papaya) [1]): 0.037

COC(=O)/C=C/CNC(=O)c1ccccc1NC(=O)Nc1ccc(Cl)cc1
Activity [3]: 30%

COC(=O)/C=C/CNC(=O)c1sc(-c2ccccc2F)nc1C
inhibition (Papain (Carica papaya) [4]): Active | inhibition (Papain (Carica papaya) [5]): Active | inhibition (Papain (Carica papaya) [6]): Active | Ratio (Papain (Carica papaya) [1]): 0.409 | inhibition (Papain (Carica papaya) [7]): Active | inhibition (Papain (Carica papaya) [8]): Active | inhibition (Papain (Carica papaya) [9]): Active | Activity [3]: 30%

COC(=O)/C=C/CNC(=O)c1ccc2ccccc2n1
Activity [2]: 20%

COC(=O)/C=C/CNC(=O)c1cc(-c2ccc(C)cc2)no1
inhibition (Papain (Carica papaya) [4]): Active | inhibition (Papain (Carica papaya) [5]): Active | inhibition (Papain (Carica papaya) [6]): Active | Ratio (Papain (Carica papaya) [1]): 1.23 | inhibition (Papain (Carica papaya) [7]): Active | inhibition (Papain (Carica papaya) [8]): Active | inhibition (Papain (Carica papaya) [9]): Active | Activity [3]: inactive

COC(=O)/C=C/CNC(=O)C1CCN(C(=O)CC(C)C)CC1
inhibition (Papain (Carica papaya) [4]): Active | inhibition (Papain (Carica papaya) [5]): Active | inhibition (Papain (Carica papaya) [6]): Active | Ratio (Papain (Carica papaya) [1]): 0.461 | inhibition (Papain (Carica papaya) [7]): Active | inhibition (Papain (Carica papaya) [8]): Active | inhibition (Papain (Carica papaya) [9]): Active | Activity [3]: inactive

COC(=O)/C=C/CNC(=O)[C@@H](CNC(C)=O)CC(C)C
Ratio (Papain (Carica papaya) [1]): 1.1
